Assay results published in ChEMBL document CHEMBL4725345, “DFG-1 Residue Controls Inhibitor Binding Mode and Affinity, Providing a Basis for Rational Design of Kinase Inhibitor Selectivity” (J Med Chem, 2020).

Key:
[1] = molecular target: TGF-beta receptor type-2 (Homo sapiens) (UniProt P37173); test: Binding affinity to TGFBR2 (unknown origin) assessed as change in melting temperature at 10 uM incubated for 10 mins using SYPRO orange dye by RT-PCR-based fluorescence assay
Summary of the method: (§1)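 Recombinant kinase domain at 2 μM in 10 mM HEPES pH 7.5, 500 mM NaCl, mixed with 10 μM inhibitor for 10 min at room temperature; SYPRO orange added at 1:1000; temperature-dependent unfolding fluorescence read on a real-time PCR instrument; Tm shift derived by a previously described method.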

Homo sapiens = species: Homo sapiens; test: Binding affinity to RSK4B (unknown origin) assessed as change in melting temperature at 10 uM incubated for 10 mins using SYPRO orange dye by RT-PCR-based fluorescence assay; summary of the method: as §1
[2] = molecular target: Ribosomal protein S6 kinase alpha-1 (Homo sapiens) (UniProt Q15418); test: Binding affinity to RSK1B (unknown origin) assessed as change in melting temperature at 10 uM incubated for 10 mins using SYPRO orange dye by RT-PCR-based fluorescence assay
Chain of Ribosomal protein S6 kinase alpha-1 (Homo sapiens) (Q15418 whole entry, looked up): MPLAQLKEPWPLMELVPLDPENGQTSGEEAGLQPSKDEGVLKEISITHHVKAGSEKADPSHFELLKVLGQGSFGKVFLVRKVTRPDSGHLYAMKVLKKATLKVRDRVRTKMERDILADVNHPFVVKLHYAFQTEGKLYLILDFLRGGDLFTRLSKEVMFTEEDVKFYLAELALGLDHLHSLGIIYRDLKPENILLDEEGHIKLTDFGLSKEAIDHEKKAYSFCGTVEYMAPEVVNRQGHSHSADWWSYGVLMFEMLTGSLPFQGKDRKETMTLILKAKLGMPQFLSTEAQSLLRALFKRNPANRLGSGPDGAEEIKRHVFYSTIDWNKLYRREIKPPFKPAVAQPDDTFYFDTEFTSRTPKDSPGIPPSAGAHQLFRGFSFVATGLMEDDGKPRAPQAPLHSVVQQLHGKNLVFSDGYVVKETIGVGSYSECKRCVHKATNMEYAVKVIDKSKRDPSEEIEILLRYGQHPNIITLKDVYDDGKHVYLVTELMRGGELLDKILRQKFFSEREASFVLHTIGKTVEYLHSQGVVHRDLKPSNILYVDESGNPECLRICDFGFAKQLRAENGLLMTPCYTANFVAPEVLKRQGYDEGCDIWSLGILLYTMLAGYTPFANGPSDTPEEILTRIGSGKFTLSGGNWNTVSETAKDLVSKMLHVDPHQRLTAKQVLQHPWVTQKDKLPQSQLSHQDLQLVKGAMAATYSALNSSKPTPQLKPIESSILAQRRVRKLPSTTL

[3] = molecular target: Dual specificity protein kinase CLK1 (Homo sapiens, UniProt P49759); conditions: dose 10.0 µM, time 10.0 min
[4] = molecular target: Cyclin-G-associated kinase (Homo sapiens) (UniProt O14976); test: Binding affinity to GAK (unknown origin) assessed as change in melting temperature at 10 uM incubated for 10 mins using SYPRO orange dye by RT-PCR-based fluorescence assay; summary of the method: as §1
Chain of Cyclin-G-associated kinase (Homo sapiens) (O14976 whole entry): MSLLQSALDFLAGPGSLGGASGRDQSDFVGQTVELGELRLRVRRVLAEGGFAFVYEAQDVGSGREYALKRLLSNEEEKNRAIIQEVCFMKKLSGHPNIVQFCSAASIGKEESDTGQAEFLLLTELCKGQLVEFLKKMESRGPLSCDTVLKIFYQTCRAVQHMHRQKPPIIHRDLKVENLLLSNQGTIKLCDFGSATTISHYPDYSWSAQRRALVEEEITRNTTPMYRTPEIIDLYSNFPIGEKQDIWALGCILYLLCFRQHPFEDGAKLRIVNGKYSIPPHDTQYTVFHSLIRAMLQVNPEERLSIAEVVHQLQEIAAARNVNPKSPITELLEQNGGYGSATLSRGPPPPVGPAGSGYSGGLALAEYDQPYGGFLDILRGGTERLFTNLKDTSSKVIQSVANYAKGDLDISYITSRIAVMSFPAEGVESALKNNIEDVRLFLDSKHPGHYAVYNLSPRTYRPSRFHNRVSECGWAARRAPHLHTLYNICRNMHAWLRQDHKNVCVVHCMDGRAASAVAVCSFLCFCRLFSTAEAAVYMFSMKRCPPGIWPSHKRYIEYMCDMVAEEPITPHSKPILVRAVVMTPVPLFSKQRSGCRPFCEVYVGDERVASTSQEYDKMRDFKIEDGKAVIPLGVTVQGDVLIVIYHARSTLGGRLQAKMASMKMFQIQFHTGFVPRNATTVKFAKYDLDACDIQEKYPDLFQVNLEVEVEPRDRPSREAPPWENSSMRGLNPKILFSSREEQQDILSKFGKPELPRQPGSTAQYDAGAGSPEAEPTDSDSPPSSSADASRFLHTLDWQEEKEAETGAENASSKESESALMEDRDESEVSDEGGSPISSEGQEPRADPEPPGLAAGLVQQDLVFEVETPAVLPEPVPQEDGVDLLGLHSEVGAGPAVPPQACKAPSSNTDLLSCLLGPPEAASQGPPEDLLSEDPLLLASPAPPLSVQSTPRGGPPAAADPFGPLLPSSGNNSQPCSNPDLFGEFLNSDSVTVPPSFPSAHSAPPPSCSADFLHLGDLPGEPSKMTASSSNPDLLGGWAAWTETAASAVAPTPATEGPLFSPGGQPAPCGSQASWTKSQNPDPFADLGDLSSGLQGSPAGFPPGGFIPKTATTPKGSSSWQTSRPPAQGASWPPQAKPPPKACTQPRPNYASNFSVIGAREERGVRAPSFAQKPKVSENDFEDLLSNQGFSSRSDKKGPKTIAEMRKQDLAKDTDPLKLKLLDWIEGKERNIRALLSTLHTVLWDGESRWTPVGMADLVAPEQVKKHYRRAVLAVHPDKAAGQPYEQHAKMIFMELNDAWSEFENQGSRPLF

[5] = molecular target: TGF-beta receptor type-1 (Homo sapiens) (UniProt P36897); test: Binding affinity to TGFBR1 (unknown origin) assessed as change in melting temperature at 10 uM incubated for 10 mins using SYPRO orange dye by RT-PCR-based fluorescence assay; summary of the method: as §1
Chain of TGF-beta receptor type-1 (Homo sapiens) (P36897 whole entry): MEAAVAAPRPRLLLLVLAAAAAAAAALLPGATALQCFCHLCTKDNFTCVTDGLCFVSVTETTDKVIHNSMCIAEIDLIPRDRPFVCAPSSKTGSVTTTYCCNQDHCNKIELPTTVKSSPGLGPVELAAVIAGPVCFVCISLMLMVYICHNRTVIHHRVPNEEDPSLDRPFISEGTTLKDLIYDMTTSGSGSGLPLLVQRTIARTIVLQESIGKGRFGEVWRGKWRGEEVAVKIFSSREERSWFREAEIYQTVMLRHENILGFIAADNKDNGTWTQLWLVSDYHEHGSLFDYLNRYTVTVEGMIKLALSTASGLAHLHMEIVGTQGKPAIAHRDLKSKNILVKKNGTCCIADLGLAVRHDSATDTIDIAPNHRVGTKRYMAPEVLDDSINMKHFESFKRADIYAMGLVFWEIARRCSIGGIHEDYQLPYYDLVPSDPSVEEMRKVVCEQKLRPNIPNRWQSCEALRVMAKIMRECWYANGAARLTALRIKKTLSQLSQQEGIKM

[6] = molecular target: Bone morphogenetic protein receptor type-1A (Homo sapiens) (UniProt P36894); test: Binding affinity to BMPR1A (unknown origin) assessed as change in melting temperature at 10 uM incubated for 10 mins using SYPRO orange dye by RT-PCR-based fluorescence assay; summary of the method: as §1
Chain of Bone morphogenetic protein receptor type-1A (Homo sapiens) (P36894 whole entry, canonical isoform): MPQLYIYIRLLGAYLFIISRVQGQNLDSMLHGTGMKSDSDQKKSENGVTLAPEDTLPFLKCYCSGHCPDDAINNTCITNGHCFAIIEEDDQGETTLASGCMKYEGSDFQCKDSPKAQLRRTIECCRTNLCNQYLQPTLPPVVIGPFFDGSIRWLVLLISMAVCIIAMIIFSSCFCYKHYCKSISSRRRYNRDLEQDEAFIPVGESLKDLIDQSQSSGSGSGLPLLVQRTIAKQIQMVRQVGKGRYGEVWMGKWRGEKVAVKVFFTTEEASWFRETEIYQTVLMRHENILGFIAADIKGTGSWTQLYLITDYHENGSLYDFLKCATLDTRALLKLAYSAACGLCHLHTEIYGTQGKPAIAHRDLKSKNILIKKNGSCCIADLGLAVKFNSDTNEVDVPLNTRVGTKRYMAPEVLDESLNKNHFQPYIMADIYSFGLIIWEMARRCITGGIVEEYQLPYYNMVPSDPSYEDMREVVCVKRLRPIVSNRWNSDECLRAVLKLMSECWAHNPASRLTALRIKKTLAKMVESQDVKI

[7] = molecular target: Casein kinase I isoform epsilon (Homo sapiens) (UniProt P49674); test: Binding affinity to CSNK1E (unknown origin) assessed as change in melting temperature at 10 uM incubated for 10 mins using SYPRO orange dye by RT-PCR-based fluorescence assay; summary of the method: as §1
[8] = molecular target: Dual specificity protein kinase CLK4 (Homo sapiens, UniProt Q9HAZ1); conditions: dose 10.0 µM, time 10.0 min
[9] = molecular target: Serine/threonine-protein kinase 17B (Homo sapiens) (UniProt O94768); test: Binding affinity to DRAK2 (unknown origin) assessed as change in melting temperature at 10 uM incubated for 10 mins using SYPRO orange dye by RT-PCR-based fluorescence assay; summary of the method: as §1
Chain of Serine/threonine-protein kinase 17B (Homo sapiens) (O94768 whole entry): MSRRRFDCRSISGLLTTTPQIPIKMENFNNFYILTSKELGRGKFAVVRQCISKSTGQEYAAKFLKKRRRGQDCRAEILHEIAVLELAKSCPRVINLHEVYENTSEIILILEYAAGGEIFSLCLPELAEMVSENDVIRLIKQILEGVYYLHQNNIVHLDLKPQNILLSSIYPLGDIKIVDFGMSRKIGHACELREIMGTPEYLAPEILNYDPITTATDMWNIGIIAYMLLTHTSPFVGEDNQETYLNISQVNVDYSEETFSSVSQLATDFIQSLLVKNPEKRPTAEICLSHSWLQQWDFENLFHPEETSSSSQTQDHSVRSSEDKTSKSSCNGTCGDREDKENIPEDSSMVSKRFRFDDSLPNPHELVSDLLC

[10] = molecular target: Serine/threonine-protein kinase pim-3 (Homo sapiens) (UniProt Q86V86); test: Binding affinity to PIM3 (unknown origin) assessed as change in melting temperature at 10 uM incubated for 10 mins using SYPRO orange dye by RT-PCR-based fluorescence assay; summary of the method: as §1
[11] = molecular target: Bone morphogenetic protein receptor type-2 (Homo sapiens) (UniProt Q13873); test: Binding affinity to BMPR2 (unknown origin) assessed as change in melting temperature at 10 uM incubated for 10 mins using SYPRO orange dye by RT-PCR-based fluorescence assay; summary of the method: as §1
[12] = molecular target: AP2-associated protein kinase 1 (Homo sapiens) (UniProt Q2M2I8); test: Binding affinity to AAK1 (unknown origin) assessed as change in melting temperature at 10 uM incubated for 10 mins using SYPRO orange dye by RT-PCR-based fluorescence assay; summary of the method: as §1
[13] = molecular target: Activin receptor type-1 (Homo sapiens) (UniProt Q04771); test: Binding affinity to ACVR1 (unknown origin) assessed as change in melting temperature at 10 uM incubated for 10 mins using SYPRO orange dye by RT-PCR-based fluorescence assay; summary of the method: as §1
[14] = molecular target: Activin receptor type-2B (Homo sapiens) (UniProt Q13705); test: Binding affinity to ACTR2B (unknown origin) assessed as change in melting temperature at 10 uM incubated for 10 mins using SYPRO orange dye by RT-PCR-based fluorescence assay; summary of the method: as §1
Chain of Activin receptor type-2B (Homo sapiens) (Q13705 whole entry): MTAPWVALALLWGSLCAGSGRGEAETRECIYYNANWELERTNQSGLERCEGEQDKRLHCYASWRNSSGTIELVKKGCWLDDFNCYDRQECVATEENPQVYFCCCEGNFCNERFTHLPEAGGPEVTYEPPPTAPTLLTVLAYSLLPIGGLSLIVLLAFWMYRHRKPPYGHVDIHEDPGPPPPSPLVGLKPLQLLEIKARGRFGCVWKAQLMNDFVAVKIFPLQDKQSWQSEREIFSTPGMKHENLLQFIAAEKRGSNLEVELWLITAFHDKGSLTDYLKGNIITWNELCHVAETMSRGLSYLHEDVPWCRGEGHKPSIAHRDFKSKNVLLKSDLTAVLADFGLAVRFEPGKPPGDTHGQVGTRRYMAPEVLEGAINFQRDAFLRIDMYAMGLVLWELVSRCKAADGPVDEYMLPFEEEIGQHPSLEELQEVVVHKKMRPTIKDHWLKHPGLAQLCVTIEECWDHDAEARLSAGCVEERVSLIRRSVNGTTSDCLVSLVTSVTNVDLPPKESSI

Chain of TGF-beta receptor type-2 (Homo sapiens) (P37173 whole entry, the tested form may be a part): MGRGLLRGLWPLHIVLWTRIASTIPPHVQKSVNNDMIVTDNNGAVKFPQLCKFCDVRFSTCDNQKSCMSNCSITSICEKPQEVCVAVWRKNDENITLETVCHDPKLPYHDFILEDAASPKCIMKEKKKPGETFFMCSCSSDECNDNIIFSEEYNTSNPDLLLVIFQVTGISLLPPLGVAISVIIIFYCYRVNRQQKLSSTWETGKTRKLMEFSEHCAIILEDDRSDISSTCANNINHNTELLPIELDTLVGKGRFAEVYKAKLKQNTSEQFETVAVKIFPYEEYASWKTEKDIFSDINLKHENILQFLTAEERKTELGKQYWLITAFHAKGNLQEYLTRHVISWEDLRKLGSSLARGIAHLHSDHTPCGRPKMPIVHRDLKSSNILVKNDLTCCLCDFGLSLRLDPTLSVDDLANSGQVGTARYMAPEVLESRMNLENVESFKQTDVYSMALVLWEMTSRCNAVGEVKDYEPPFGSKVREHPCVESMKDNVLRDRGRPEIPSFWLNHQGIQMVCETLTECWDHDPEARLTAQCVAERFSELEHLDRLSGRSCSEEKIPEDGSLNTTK

ΔTm [1]: > 6 °C
ΔTm (Homo sapiens): > 4 °C
ΔTm [2]: > 4 °C
ΔTm [3]: > 4 °C
ΔTm [4]: > 6 °C
ΔTm [5]: > 6 °C
ΔTm [6]: > 6 °C
ΔTm [7]: > 4 °C
ΔTm [8]: > 6 °C
ΔTm [9]: > 4 °C
ΔTm [10]: > 6 °C
ΔTm [11]: > 6 °C
ΔTm [12]: > 6 °C
ΔTm [13]: > 6 °C
ΔTm [14]: > 6 °C
Compound: CC(=O)c1cccc(-c2cnc3ccc(NCC4CC4)nn23)c1
